Blank lines part the entries; values can stand above or below the compound they belong to. Where a SMILES comes first, the peptide text is derived from it. [ ]: non-standard residue; d: D form. The star is where a group is joined. ξ: configuration not given here. ξF = NC(Cc1ccccc1)C(=O)O; Cbz = O=C(OCc1ccccc1)*
How the values were obtained:
[1] = target: T1, Calpain-1 catalytic subunit (Homo sapiens) (UniProt P07384); assay: Percent inhibition of human calpain 1 at highest 200 uM; Inhibition within […]
T1 sequence (whole entry): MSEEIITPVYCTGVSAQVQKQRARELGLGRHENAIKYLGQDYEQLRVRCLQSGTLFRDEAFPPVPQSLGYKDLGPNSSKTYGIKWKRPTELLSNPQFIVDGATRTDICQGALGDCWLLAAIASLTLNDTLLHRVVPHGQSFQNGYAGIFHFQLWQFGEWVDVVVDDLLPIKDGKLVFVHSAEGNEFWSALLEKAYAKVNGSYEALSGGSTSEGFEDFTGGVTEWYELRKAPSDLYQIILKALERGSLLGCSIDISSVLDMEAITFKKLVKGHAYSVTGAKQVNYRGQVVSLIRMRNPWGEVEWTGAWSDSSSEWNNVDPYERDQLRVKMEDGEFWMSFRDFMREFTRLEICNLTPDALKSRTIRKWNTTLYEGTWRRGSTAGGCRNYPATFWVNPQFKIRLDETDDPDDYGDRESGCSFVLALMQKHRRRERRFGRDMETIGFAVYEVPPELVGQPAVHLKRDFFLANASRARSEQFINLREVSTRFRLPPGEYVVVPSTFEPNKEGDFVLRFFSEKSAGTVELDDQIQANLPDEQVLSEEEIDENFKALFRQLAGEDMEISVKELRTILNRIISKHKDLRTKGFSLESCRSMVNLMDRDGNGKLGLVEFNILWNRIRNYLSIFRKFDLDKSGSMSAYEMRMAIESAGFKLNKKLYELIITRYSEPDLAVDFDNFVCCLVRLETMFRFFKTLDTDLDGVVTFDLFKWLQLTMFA
How it was run: (§1)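 Recombinant human calpain I expressed in baculovirus, continuous fluorescence assay with Suc-Leu-Tyr-AMC (8 mM stock) in Tris 50 mM pH 7.3, EDTA 0.5 mM, βME 10 mM. Started with CaCl2 (40 mM stock). Ex 380/em 460 nm, linear for at least 2 min. Percent inhibition is the drop in initial rate against DMSO-only controls at the highest concentration tested. Values are within 10%.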

[2] = target: T1, Calpain-1 catalytic subunit (Homo sapiens); assay: Percent inhibition of human calpain 1 at 180 uM; Inhibition within […]; how it was run: as §1
[3] = target: T1, Calpain-1 catalytic subunit (Homo sapiens); assay: Percent inhibition of human calpain 1 at 120 uM; Inhibition within […]; how it was run: as §1
[4] = Concentration required for inhibition of calpain
How it was run: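 Calpain I (recombinant human, baculovirus-expressed) was hydrolysing Suc-Leu-Tyr-AMC in Tris 50 mM pH 7.3 with EDTA 0.5 mM and βME 10 mM, activated by CaCl2 (40 mM stock). Fluorescence was followed continuously at ex 380/em 460 nm. The value is the concentration giving a 50% decrease in initial hydrolysis rate relative to DMSO controls.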

[5] = target: T1, Calpain-1 catalytic subunit (Homo sapiens); assay: Percent inhibition of human calpain 1 at 680 uM; Inhibition within […]; how it was run: as §1
[6] = target: T1, Calpain-1 catalytic subunit (Homo sapiens); assay: Percent inhibition of human calpain 1 at 90 uM; Inhibition within […]; how it was run: as §1
[7] = target: T1, Calpain-1 catalytic subunit (Homo sapiens); assay: Percent inhibition of human calpain 1 at 920 uM; Inhibition within […]; how it was run: as §1
[8] = target: T1, Calpain-1 catalytic subunit (Homo sapiens); assay: Percent inhibition of human calpain 1 at 350 uM; Inhibition within […]; how it was run: as §1
[9] = target: T1, Calpain-1 catalytic subunit (Homo sapiens); assay: Percent inhibition of human calpain 1 at 500 uM; Inhibition within […]; how it was run: as §1
[10] = target: T1, Calpain-1 catalytic subunit (Homo sapiens); assay: Percent inhibition of human calpain 1 at 360 uM; Inhibition within […]; how it was run: as §1
[11] = target: T1, Calpain-1 catalytic subunit (Homo sapiens); assay: Percent inhibition of human calpain 1 at 190 uM; Inhibition within […]; how it was run: as §1
[12] = target: T1, Calpain-1 catalytic subunit (Homo sapiens); assay: Percent inhibition of human calpain 1 at 300 uM; Inhibition within […]; how it was run: as §1
[13] = Binding affinity for rat erythrocyte calpain
[14] = target: T1, Calpain-1 catalytic subunit (Homo sapiens); assay: Percent inhibition of human calpain 1 at 610 uM; Inhibition within […]; how it was run: as §1
[15] = target: T1, Calpain-1 catalytic subunit (Homo sapiens); assay: Percent inhibition of human calpain 1 at 280 uM; Inhibition within […]; how it was run: as §1
[16] = target: T1, Calpain-1 catalytic subunit (Homo sapiens); assay: Percent inhibition of human calpain 1 at 100 uM; Inhibition within […]; how it was run: as §1
[17] = target: T1, Calpain-1 catalytic subunit (Homo sapiens); assay: Percent inhibition of human calpain 1 at 550 uM; Inhibition within […]; how it was run: as §1
[18] = target: T1, Calpain-1 catalytic subunit (Homo sapiens); assay: Percent inhibition of human calpain 1 at 97 uM; Inhibition within […]; how it was run: as §1
[19] = target: T1, Calpain-1 catalytic subunit (Homo sapiens); assay: Percent inhibition of human calpain 1 at 170 uM; Inhibition within […]; how it was run: as §1
[20] = target: T1, Calpain-1 catalytic subunit (Homo sapiens); assay: Percent inhibition of recombinant human calpain 1 at highest concentration of 150 uM; Inhibition values are within […]; how it was run: as §1
[21] = target: T1, Calpain-1 catalytic subunit (Homo sapiens); assay: Percent inhibition of human calpain 1 at 650 uM; Inhibition within […]; how it was run: as §1
[22] = target: T1, Calpain-1 catalytic subunit (Homo sapiens); assay: Percent inhibition of human calpain 1 at 110 uM; Inhibition within […]; how it was run: as §1
[23] = target: T1, Calpain-1 catalytic subunit (Homo sapiens); assay: Percent inhibition of human calpain 1 at 160 uM; Inhibition within […]; how it was run: as §1
[24] = target: T1, Calpain-1 catalytic subunit (Homo sapiens); assay: Percent inhibition of human calpain 1 at 580 uM; Inhibition within […]; how it was run: as §1
[25] = target: T1, Calpain-1 catalytic subunit (Homo sapiens); assay: Percent inhibition of human calpain 1 at 130 uM; Inhibition within […]; how it was run: as §1
[26] = target: T1, Calpain-1 catalytic subunit (Homo sapiens); assay: Percent inhibition of human calpain 1 at 210 uM; Inhibition within […]; how it was run: as §1

inhibition [1]: 0%
SMILES: O=C1N[C@@H](Cc2c[nH]c3ccccc23)C(=O)N[C@H]1COCc1ccccc1

inhibition [2]: 0%
SMILES: O=C1N[C@@H](Cc2c[nH]c3ccccc23)C(=O)N[C@H]1Cc1c[nH]c2ccccc12

inhibition [3]: 0%
SMILES: O=C1N[C@@H](Cc2ccc(O)cc2)C(=O)N[C@H]1COCc1ccccc1

IC50 [4]: 0.8 µM | inhibition [5]: 0%
SMILES: CN1C(=O)[C@H](Cc2ccc(O)cc2)N(C)C(=O)[C@@H]1Cc1ccc(O)cc1

inhibition [6]: 25%
SMILES: COC(=O)C[C@@H]1NC(=O)[C@H](Cc2ccc(O)cc2)NC1=O

inhibition [7]: 0%
SMILES: CC(C)C[C@@H]1NC(=O)[C@H](Cc2c[nH]c3ccccc23)NC1=O

inhibition [1]: 0%
SMILES: CC(C)[C@@H]1NC(=O)[C@H](Cc2ccc(OCc3ccccc3)cc2)NC1=O

inhibition [8]: 0%
SMILES: Cc1ccc(S(=O)(=O)/N=C(/N)NCCC[C@@H]2NC(=O)[C@H](Cc3ccccc3)NC2=O)cc1

inhibition [9]: 0%
SMILES: O=C1N[C@@H](Cc2ccc(O)cc2)C(=O)N[C@H]1Cc1ccc(O)cc1

inhibition [10]: 0%
SMILES: CN1C(=O)[C@H](Cc2ccc(O)cc2)N(C)C(=O)[C@@H]1Cc1ccccc1

inhibition [11]: 0%
SMILES: CC(C)C[C@@H]1NC(=O)[C@H](Cc2ccc(O)cc2)NC1=O

inhibition [12]: 0%
SMILES: CN1C(=O)[C@H](Cc2ccccc2)N(C)C(=O)[C@@H]1Cc1ccccc1

Ki [13]: 0.01 µM
SMILES: CC(C)[C@H](NC(=O)OCc1ccccc1)C(=O)NC(C=O)Cc1ccccc1 (stereo partly drawn) (Cbz-Val-[ξF]-aldehyde)

inhibition [14]: 25%
SMILES: COC(=O)C[C@H]1NC(=O)[C@H](Cc2ccccc2)NC1=O

inhibition [2]: 0%
SMILES: O=C1N[C@@H](Cc2ccc(O)cc2)C(=O)N[C@H]1Cc1ccccc1

inhibition [15]: 0%
SMILES: O=C1N[C@@H](Cc2ccccc2)C(=O)N[C@H]1Cc1ccccc1

inhibition [16]: 0%
SMILES: O=C1N[C@@H](Cc2c[nH]c3ccccc23)C(=O)N[C@H]1Cc1ccccc1

IC50 [4]: 1.3 µM | inhibition [17]: 0%
SMILES: CC(C)c1ncc(Cc2ccccc2)nc1O

inhibition [18]: 50%
SMILES: O=C1N[C@@H](Cc2ccc(OCc3ccccc3)cc2)C(=O)N[C@H]1Cc1ccc(OCc2ccccc2)cc1

inhibition [19]: 0%
SMILES: Cc1ccc(S(=O)(=O)/N=C(/N)NCCC[C@@H]2NC(=O)[C@H](Cc3ccc(O)cc3)NC2=O)cc1

inhibition [20]: 0%
SMILES: COC(=O)C[C@@H]1NC(=O)[C@H](COCc2ccccc2)NC1=O

inhibition [3]: 0%
SMILES: COC(=O)C[C@@H]1NC(=O)[C@H](Cc2ccc(OCc3ccccc3)cc2)NC1=O

inhibition [21]: 50%
SMILES: O=C1N[C@@H](Cc2ccc(OCc3ccccc3)cc2)C(=O)N[C@H]1Cc1ccccc1

IC50 [4]: 7.1 µM
SMILES: COc1c([C@@H](O)CC(C)C)ccc2c1C(=O)OCc1cc(C)cc(O)c1O2 [PENICILLIDE]

inhibition [22]: 0%
SMILES: CC(C)C[C@@H]1NC(=O)[C@H](COCc2ccccc2)NC1=O

inhibition [23]: 13%
SMILES: COC(=O)C[C@@H]1NC(=O)[C@H](Cc2ccccc2)NC1=O

inhibition [11]: 30%
SMILES: C[C@H](O)[C@@H]1NC(=O)[C@H](Cc2ccccc2)NC1=O

inhibition [12]: 0%
SMILES: O=C1N[C@@H](Cc2ccccc2)C(=O)N[C@H]1COCc1ccccc1

inhibition [24]: 0%
SMILES: C[C@H](O)[C@@H]1NC(=O)[C@H](Cc2ccc(O)cc2)NC1=O

IC50 [4]: 0.4 µM
SMILES: O=C(O)/C(S)=C/c1ccc(I)cc1

inhibition [25]: 0%
SMILES: CC(C)C[C@@H]1NC(=O)[C@H](Cc2ccccc2)NC1=O

inhibition [26]: 0%
SMILES: COC(=O)C[C@H]1NC(=O)[C@H](Cc2ccc(O)cc2)NC1=O

inhibition [8]: 50%
SMILES: CN1C(=O)[C@H](Cc2ccc(OCc3ccccc3)cc2)N(C)C(=O)[C@@H]1Cc1ccc(OCc2ccccc2)cc1

inhibition [20]: 0%
SMILES: O=C1N[C@@H](Cc2c[nH]c3ccccc23)C(=O)N[C@H]1Cc1ccc(O)cc1

Source: ChEMBL document CHEMBL1139620, “Synthesis of a small library of diketopiperazines as potential inhibitors of calpain” (Bioorg Med Chem Lett, 2005)
